“Also recorded” adds a separate entry of the source. Like-named read-outs stand apart in the source and are kept apart here.
Legend:
[1] = tested on: six human cancer cell lines (HCT-116, S1, DU-145, PC-3, MDA-MB-231, MCF-7); assay: MTT cell cytotoxicity assay, panel of cancer cell lines; assay type: cell-based; details: for IC50: Homo sapiens
Procedure, shortened: (§1)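 Cell lines grown as adherent monolayers in DMEM with 10% FBS at 37°C, 5% CO2. Trypsinised cells seeded at 5×10^3 cells/well and exposed to test compound at 0.1 to 100 μM for 72 h. MTT (4 mg/ml) added for 4 h, formazan dissolved in DMSO, and absorbance read at 570 nm. IC50 derived from survival curves by the Bliss method. Mean±SD from at least three experiments, each in triplicate.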

[2] = tested on: HCT-116 colon cancer cells; assay: Morphological analysis by microscopy, HCT-116; assay type: cell-based, human; details: 68 h
Procedure, shortened: (§2)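 Cells from the MTT setup, with and without test compound, were photographed at 68 h on an inverted microscope for each triplicate treatment. Images for the different concentrations were compared double-blind for cell size, shape and number.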

[3] = tested on: PC-3 prostate cancer cells; assay: Morphological analysis by microscopy, PC-3; assay type: cell-based, human; details: 68 h
Procedure, shortened: as §2

[4] = tested on: PC-3 prostate cancer cells; assay: MTT cell cytotoxicity assay, PC-3; assay type: cell-based; details: Homo sapiens, 72 h, read-out: IC50 ± SD, PC3
Procedure, shortened: as §1

[5] = tested on: HEK293/pcDNA3.1 human primary embryonic kidney cells; assay: MTT cell cytotoxicity assay, HEK293/pcDNA3.1; assay type: cell-based; details: HEK293, 72 h, read-out: IC50 ± SD, HEK 293/pcDNA.3.1
Procedure, shortened: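 Empty-vector-transfected HEK293 cells, grown adherent in DMEM + 10% FBS at 37°C, 5% CO2, were trypsinised and seeded at 5×10³ cells/well. Test compound was added at 0.1–100 μM for 72 h. MTT solution (4 mg/ml) was then added for 4 h, and formazan was dissolved in DMSO and read at 570 nm. IC50 was derived from survival curves by the Bliss method; mean±SD from ≥3 experiments, each in triplicate.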

[6] = tested on: ABCB1 (P-glycoprotein, MDR1); assay: MTT cell cytotoxicity assay, ABCB1 overexpressing cells; assay type: cell-based; details: human, HEK293/ABCB1 cells (P-glycoprotein overexpressing)
[7] = tested on: MCF-7 breast cancer cells; details: 10 μM for 72 h, relative percent cell viability only; cited from earlier work
[8] = tested on: PC-3 prostate cancer cells; details: 10 μM for 72 h, relative percent cell viability only; cited from earlier work
[9] = tested on: HCT-116 colon cancer cells; details: 10 μM for 72 h, relative percent cell viability only; cited from earlier work
[10] = read-out: mean IC50 values in all the cancer cell lines tested

Q: Which IC50 [1, 10] does the source give for `Cc1cc(/C=C/c2ccc(O)c(O)c2)on1` [VA-7] here?
A: 3.3 to 10.7 µM

Q: With `COc1cc(CCC(=O)CC(C)=O)ccc1O` [VA-16] as the compound, how does the morphological characteristics ([2]; concentrations up to 100 μM) read?
A: no significant change

Q: And the “activity (inhibition of cell survival) in the tested concentration range” value ([1]; MTT, concentrations up to 100 μM)?
A: no significant activity

Q: And the morphological characteristics ([3]; concentrations up to 100 μM)?
A: no significant change

Q: What about the IC50 [4] of the same compound?
A: > 100 µM

Q: Which results are given for `COc1ccc(CCC(=O)CC(C)=O)cc1` [VA-18, 6-(4-methoxyphenyl)hexane-2,4-dione]?
A: IC50 [5]: 50.2 ± 8.9 µM; IC50 at 72 h [6]: 51.2 ± 10.3 µM

Q: With `CC(=O)CC(=O)/C=C/c1ccc(O)cc1` [VA-3, dehydroxy hispolon] as the compound, how does the “activity against MCF-7 (previous study)” value [7] read?
A: active

Q: And the “activity against PC-3 (previous study)” value [8]?
A: active

Q: And the “activity against HCT-116 (previous study)” value [9]?
A: active

Q: Which “activity against MCF-7 (previous study)” value [7] does the source give for `CC(=O)/C=C(O)/C=C/c1ccc(O)c(O)c1` [VA-1, Hispolon] here?
A: active

Q: What about the “activity against PC-3 (previous study)” value [8] of the same compound?
A: active

Q: And the “activity against HCT-116 (previous study)” value [9]?
A: active

Q: With `COc1cc(/C=C/C(=O)CC(C)=O)ccc1O` [VA-2, hispolon methyl ether] as the compound, how does the “morphological analysis (cell number, cell size)” value ([2]; 1 μM) read?
A: marked reduction of cell number; also recorded: significant reduction of cell number

Q: And the IC50 ([1]; read-out: observed mean IC50 values in colon and prostate cancer cell lines)?
A: 1.4 to 6.3 µM

Q: And the “activity against MCF-7 (previous study)” value [7]?
A: active

Q: And the “activity against PC-3 (previous study)” value [8]?
A: active

Q: And the “activity against HCT-116 (previous study)” value [9]?
A: active

Q: What about the “morphological analysis (cell number, cell size)” value ([3]; 1 μM) of the same compound?
A: marked reduction of cell number; also recorded: significant reduction of cell number

Q: With `COc1ccc(/C=C/c2cc(C)n[nH]2)cc1` [VA-15, (E)-5-(4-methoxystyryl)-3-methyl-1H-Pyrazole] as the compound, how does the IC50 [1, 10] read?
A: 3.3 to 10.7 µM

— publication PMC4398655 (Bioorganic & medicinal chemistry, 2015)
